From ChEMBL document CHEMBL5500387, “Design, synthesis of combretastatin A-4 piperazine derivatives as potential antitumor agents by inhibiting tubulin polymerization and inducing autophagy in HCT116 cells” (Eur J Med Chem, 2024)

Assays:
[1] = system: HCT-116; test: Cytotoxicity against human HCT-116 cells assessed as inhibition of cell proliferation measured after 72 hrs by CCK-8 assay; format: functional, cell-based; conditions: HCT-116, 72 h
How it was run: (§1)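 Cells seeded at 2×10^3 per well and grown overnight in 10% FBS medium: HCT116 in McCoy's 5A, A549 and AGS in F-12K, SK-MES-1 in DMEM. Compounds added at varied concentrations with 0.1% DMSO control, 72 h at 37 °C. 10% CCK-8 for 2 h, then A450 read. Survival = (As−Ab)/(Ac−Ab)×100%. IC50 from curve fitting.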

[2] = system: SK-MES-1; test: Cytotoxicity against human SK-MES-1 cells assessed as inhibition of cell proliferation measured after 72 hrs by CCK-8 assay; format: functional, cell-based; conditions: SK-MES-1, 72 h; how it was run: as §1
[3] = system: A549; test: Cytotoxicity against human A549 cells assessed as inhibition of cell proliferation measured after 72 hrs by CCK-8 assay; format: functional, cell-based; conditions: A549, 72 h; how it was run: as §1
[4] = system: AGS; test: Cytotoxicity against human AGS cells assessed as inhibition of cell proliferation measured after 72 hrs by CCK-8 assay; format: functional, cell-based; how it was run: as §1
[5] = Octanol-water partition coefficient, log P of the compound at pH 7.4 at 4 mg measured after 24 hrs by liquid chromatography; format: physicochemical
How it was run: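 4 mg of compound was dissolved in 1 mL water-saturated n-octanol and held 24 h at room temperature, then centrifuged. The supernatant was mixed with an equal volume of octanol-saturated water, stood 24 h, centrifuged and the phases separated. Phase concentrations were measured by LC standard curves. log P = log(C_octanol/C_water). At least three independent runs.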

[6] = Cytotoxicity against human NCM460 cells assessed as inhibition of cell proliferation measured after 72 hrs by CCK-8 assay; format: toxicity, cell-based
How it was run: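 NCM460 normal colonic epithelial cells seeded at 2×10^3 cells/well and grown overnight in RPMI-1640 with 10% FBS. Compounds added at a range of concentrations, 0.1% DMSO as negative control, 72 h at 37 °C. Read-out by CCK-8 (10%, 2 h) at 450 nm. Survival = (As−Ab)/(Ac−Ab)×100%; IC50 taken as concentration giving 50% inhibition of proliferation.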

Row | Structure (SMILES) | IC50 [1] | also measured
1 | COc1ccc(/C=C(/C(=O)N2CCSCC2)c2cc(OC)c(OC)c(OC)c2)cc1O | 1150 nM | 
2 | COc1ccc(/C=C(/C(=O)N2CCOCC2)c2cc(OC)c(OC)c(OC)c2)cc1O | 926 nM | 
3 | COc1ccc(/C=C(/C(=O)N2CCN(c3ccc([N+](=O)[O-])cc3)CC2)c2cc(OC)c(OC)c(OC)c2)cc1O | 2770 nM | 
4 | COc1ccc(/C=C(/C(=O)N2CCN(c3ccc(F)cc3)CC2)c2cc(OC)c(OC)c(OC)c2)cc1O | 253 nM | IC50 [2]: 385 nM; IC50 [3]: 270 nM; IC50 [4]: 531 nM
5 | COc1ccc(/C=C(/C(=O)N2CCN(c3ccc(Cl)cc3)CC2)c2cc(OC)c(OC)c(OC)c2)cc1O | 593 nM | IC50 [2]: 753 nM; IC50 [3]: 366 nM; IC50 [4]: 1110 nM
6 | COc1ccc(/C=C(/C(=O)N2CCN(c3ccccc3C)CC2)c2cc(OC)c(OC)c(OC)c2)cc1O | 1580 nM | 
7 | COc1ccc(/C=C(/C(=O)N2CCN(Cc3ccccc3C)CC2)c2cc(OC)c(OC)c(OC)c2)cc1O | 2850 nM | 
8 | COc1ccc(/C=C(/C(=O)N2CCN(Cc3ccc(Cl)cc3)CC2)c2cc(OC)c(OC)c(OC)c2)cc1O | 2690 nM | 
9 | COc1ccc(N2CCN(C(=O)/C(=C/c3ccc(OC)c(O)c3)c3cc(OC)c(OC)c(OC)c3)CC2)cc1 | 941 nM | IC50 [2]: 605 nM; IC50 [3]: 657 nM; IC50 [4]: 882 nM
10 | COc1ccc(/C=C(/C(=O)N2CCN(c3ccc(C)cc3)CC2)c2cc(OC)c(OC)c(OC)c2)cc1O[C@H]1O[C@@H](CO)[C@H](O)[C@@H](O)[C@@H]1O |  | logD at 24 h [5]: -0.538
11 | COc1ccc(/C=C\c2cc(OC)c(OC)c(OC)c2)cc1O [COMBRETASTATIN A4] |  | IC50 [2]: 7 nM; logD at 24 h [5]: 2.14; IC50 at 72 h [6]: 11 nM; IC50 [4]: 74 nM
12 | COc1cccc(N2CCN(C(=O)/C(=C/c3ccc(OC)c(O)c3)c3cc(OC)c(OC)c(OC)c3)CC2)c1 | 1860 nM | 
13 | COc1ccc(/C=C(/C(=O)N2CCN(c3ccc(C)cc3)CC2)c2cc(OC)c(OC)c(OC)c2)cc1O[C@H]1O[C@@H](CO)[C@H](O[C@@H]2O[C@H](CO)[C@H](O)[C@H](O)[C@H]2O)[C@@H](O)[C@@H]1O |  | logD at 24 h [5]: -0.824
14 | COc1ccc(/C=C(/C(=O)N2CCS(=O)(=O)CC2)c2cc(OC)c(OC)c(OC)c2)cc1O | 1990 nM | 
15 | COc1ccc(/C=C(/C(=O)N2CCN(c3ccc(C#N)cc3)CC2)c2cc(OC)c(OC)c(OC)c2)cc1O | 3350 nM | 
16 | COc1ccc(/C=C(/C(=O)N2CCN(c3ccc(C)cc3)CC2)c2cc(OC)c(OC)c(OC)c2)cc1O[C@H]1O[C@@H](CO)[C@@H](O)[C@@H](O)[C@@H]1O |  | logD at 24 h [5]: -0.432
17 | COc1ccc(/C=C(/C(=O)N2CCN(c3ccc(Br)cc3)CC2)c2cc(OC)c(OC)c(OC)c2)cc1O | 716 nM | IC50 [2]: 803 nM; IC50 [3]: 547 nM; IC50 [4]: 1350 nM
18 | COc1ccc(/C=C(/C(=O)N2CCN(Cc3ccc(C)cc3)CC2)c2cc(OC)c(OC)c(OC)c2)cc1O | 1980 nM | 
19 | COc1ccc(/C=C(/C(=O)N2CCNCC2)c2cc(OC)c(OC)c(OC)c2)cc1O | 735 nM | 
20 | COc1ccc(/C=C(/C(=O)N2CCN(c3ccc(C)cc3)CC2)c2cc(OC)c(OC)c(OC)c2)cc1O[C@H]1O[C@H](CO)[C@@H](O)[C@H](O)[C@@H]1O |  | logD at 24 h [5]: -0.638
21 | COc1ccc(/C=C(/C(=O)N2CCN(c3ccccc3Cl)CC2)c2cc(OC)c(OC)c(OC)c2)cc1O | 1840 nM | 
22 | COc1ccc(/C=C(/C(=O)N2CCCC2)c2cc(OC)c(OC)c(OC)c2)cc1O | 2480 nM | 
23 | COc1ccc(/C=C(/C(=O)N2CCN(c3ccccc3F)CC2)c2cc(OC)c(OC)c(OC)c2)cc1O | 1380 nM | 
24 | COc1ccc(/C=C(/C(=O)N2CCN(Cc3cccc(C)c3)CC2)c2cc(OC)c(OC)c(OC)c2)cc1O | 3640 nM | 
25 | COc1ccc(/C=C(/C(=O)N2CCN(c3cccc(C)c3)CC2)c2cc(OC)c(OC)c(OC)c2)cc1O | 1770 nM | 
26 | COc1ccc(/C=C(/C(=O)N2CCN(Cc3ccc(F)cc3)CC2)c2cc(OC)c(OC)c(OC)c2)cc1O | 2100 nM | 
